Assay results from ChEMBL document CHEMBL1153921, “Design, synthesis, and biological evaluation of novel 1-(1H-1,2,4-triazole-1-yl)-2-(2,4-difluorophenyl)-3-substituted benzylamino-2-propanols” (2009).
≈ marks a conversion by molar mass, not a printed value.

Columns and labels:
Format in all cases: functional
Pichia kudriavzevii = test: Antimicrobial activity against Candida krusei by micro-broth dilution method
Method in brief: (§1)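 Clinical isolates. Tested by broth microdilution in 96-well plates following NCCLS M27-A2. MIC80, the minimum concentration inhibiting growth by 80%, was recorded. Marketed reference antifungals were included as positive controls.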

Candida albicans = test: Antimicrobial activity against Candida albicans by micro-broth dilution method
Method in brief: (§2)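 ATCC standard strains. Broth microdilution in 96-well plates following NCCLS M27-A2 (reference broth dilution method for yeasts). Endpoint is MIC80, the lowest concentration giving 80% growth inhibition. Marketed reference antifungals ran alongside as positive controls.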

Cryptococcus neoformans = test: Antimicrobial activity against Cryptococcus neoformans by micro-broth dilution method; method in brief: as §2
Candida parapsilosis = test: Antimicrobial activity against Candida parapsilosis by micro-broth dilution method; details: Lodderomyces parapsilosis; method in brief: as §1
Candida tropicalis = test: Antimicrobial activity against Candida tropicalis by micro-broth dilution method; method in brief: as §1
Trichophyton rubrum = test: Antimicrobial activity against Trichophyton rubrum by micro-broth dilution method; method in brief: as §1
Nannizzia gypsea = test: Antimicrobial activity against Microsporum gypseum by micro-broth dilution method; method in brief: as §1
Aspergillus fumigatus = test: Antimicrobial activity against Aspergillus fumigatus by micro-broth dilution method; method in brief: as §1

| SMILES | MIC80 (Pichia kudriavzevii) [µg/mL] | MIC80 (Candida albicans) [µg/mL] | MIC80 (Cryptococcus neoformans) [µg/mL] | MIC80 (Candida parapsilosis) [µg/mL] | MIC80 (Candida tropicalis) [µg/mL] | MIC80 (Trichophyton rubrum) [µg/mL] | MIC80 (Nannizzia gypsea) [µg/mL] | MIC80 (Aspergillus fumigatus) [µg/mL] |
| --- | --- | --- | --- | --- | --- | --- | --- | --- |
| CCCN(Cc1ccc([N+](=O)[O-])cc1)CC(O)(Cn1cncn1)c1ccc(F)cc1F (stereo unspecified) | 0.0625 (≈ 0.145 µM) | 0.0156 (≈ 0.0362 µM) | 0.25 (≈ 0.579 µM) | 0.0625 (≈ 0.145 µM) | 0.25 (≈ 0.579 µM) | 0.25 (≈ 0.579 µM) | 0.0156 (≈ 0.0362 µM) | 64 (≈ 148 µM) |
| CCCCN(Cc1cccc(F)c1)CC(O)(Cn1cncn1)c1ccc(F)cc1F (stereo unspecified) | 1 (≈ 2.39 µM) | 0.0156 (≈ 0.0373 µM) | 0.25 (≈ 0.597 µM) | 0.25 (≈ 0.597 µM) | 0.25 (≈ 0.597 µM) | 1 (≈ 2.39 µM) | 0.0625 (≈ 0.149 µM) | > 64 |
| CCCCN(Cc1ccc(F)cc1)CC(O)(Cn1cncn1)c1ccc(F)cc1F (stereo unspecified) | 1 (≈ 2.39 µM) | 0.25 (≈ 0.597 µM) | 0.25 (≈ 0.597 µM) | 0.0625 (≈ 0.149 µM) | 0.25 (≈ 0.597 µM) | 1 (≈ 2.39 µM) | 0.0156 (≈ 0.0373 µM) | > 64 |
| CCCN(Cc1ccccc1C)CC(O)(Cn1cncn1)c1ccc(F)cc1F (stereo unspecified) | 0.0625 (≈ 0.156 µM) | 0.0625 (≈ 0.156 µM) | 0.25 (≈ 0.624 µM) | 0.0625 (≈ 0.156 µM) | 0.0625 (≈ 0.156 µM) | 4 (≈ 9.99 µM) | 0.0039 (≈ 0.00974 µM) | > 64 |
| CC(C)N(Cc1ccc(Cl)cc1Cl)CC(O)(Cn1cncn1)c1ccc(F)cc1F (stereo unspecified) | 1 (≈ 2.2 µM) | 0.25 (≈ 0.549 µM) | 16 (≈ 35.1 µM) | 1 (≈ 2.2 µM) | 1 (≈ 2.2 µM) | 0.25 (≈ 0.549 µM) | 1 (≈ 2.2 µM) | > 64 |
| CCCN(Cc1ccccc1Cl)CC(O)(Cn1cncn1)c1ccc(F)cc1F (stereo unspecified) | 0.25 (≈ 0.594 µM) | 0.25 (≈ 0.594 µM) | 0.0625 (≈ 0.148 µM) | 0.25 (≈ 0.594 µM) | 0.25 (≈ 0.594 µM) | 4 (≈ 9.5 µM) | 0.0156 (≈ 0.0371 µM) | > 64 |
| CC(C)N(Cc1cccc(F)c1)CC(O)(Cn1cncn1)c1ccc(F)cc1F (stereo unspecified) | 0.0625 (≈ 0.155 µM) | 0.0625 (≈ 0.155 µM) | 0.0625 (≈ 0.155 µM) | 0.0625 (≈ 0.155 µM) | 0.0625 (≈ 0.155 µM) | 0.25 (≈ 0.618 µM) | 0.0625 (≈ 0.155 µM) | 64 (≈ 158 µM) |
| CC(C)N(Cc1ccccc1Br)CC(O)(Cn1cncn1)c1ccc(F)cc1F (stereo unspecified) | 0.25 (≈ 0.537 µM) | 0.25 (≈ 0.537 µM) | 0.25 (≈ 0.537 µM) | 0.0625 (≈ 0.134 µM) | 0.0625 (≈ 0.134 µM) | 0.0625 (≈ 0.134 µM) | 0.0156 (≈ 0.0335 µM) | > 64 |
| CCCN(Cc1cccc(F)c1)CC(O)(Cn1cncn1)c1ccc(F)cc1F (stereo unspecified) | 0.0625 (≈ 0.155 µM) | 0.0156 (≈ 0.0386 µM) | 0.0625 (≈ 0.155 µM) | 0.0625 (≈ 0.155 µM) | 0.25 (≈ 0.618 µM) | 1 (≈ 2.47 µM) | 0.0625 (≈ 0.155 µM) | > 64 |
| CCCN(Cc1ccc(Cl)cc1Cl)CC(O)(Cn1cncn1)c1ccc(F)cc1F (stereo unspecified) | 1 (≈ 2.2 µM) | 0.25 (≈ 0.549 µM) | 1 (≈ 2.2 µM) | 1 (≈ 2.2 µM) | 4 (≈ 8.78 µM) | 1 (≈ 2.2 µM) | 0.0156 (≈ 0.0343 µM) | > 64 |
| CC(C)N(Cc1ccccc1)CC(O)(Cn1cncn1)c1ccc(F)cc1F (stereo unspecified) | 0.25 (≈ 0.647 µM) | 0.0156 (≈ 0.0404 µM) | 0.25 (≈ 0.647 µM) | 0.0625 (≈ 0.162 µM) | 0.25 (≈ 0.647 µM) | 0.0625 (≈ 0.162 µM) | 0.0156 (≈ 0.0404 µM) | 64 (≈ 166 µM) |
| CCCN(Cc1ccc(Cl)cc1)CC(O)(Cn1cncn1)c1ccc(F)cc1F (stereo unspecified) | 0.0625 (≈ 0.148 µM) | 0.0625 (≈ 0.148 µM) | 0.0625 (≈ 0.148 µM) | 0.25 (≈ 0.594 µM) | 0.25 (≈ 0.594 µM) | 1 (≈ 2.38 µM) | 0.0625 (≈ 0.148 µM) | 64 (≈ 152 µM) |
| CC(C)N(Cc1ccc(F)cc1)CC(O)(Cn1cncn1)c1ccc(F)cc1F (stereo unspecified) | 0.0625 (≈ 0.155 µM) | 0.0625 (≈ 0.155 µM) | 0.0625 (≈ 0.155 µM) | 0.0625 (≈ 0.155 µM) | 0.25 (≈ 0.618 µM) | 0.25 (≈ 0.618 µM) | 0.0625 (≈ 0.155 µM) | > 64 |
| CC(C)N(Cc1ccccc1Cl)CC(O)(Cn1cncn1)c1ccc(F)cc1F (stereo unspecified) | 0.0625 (≈ 0.148 µM) | 0.0625 (≈ 0.148 µM) | 0.25 (≈ 0.594 µM) | 0.25 (≈ 0.594 µM) | 0.25 (≈ 0.594 µM) | 0.25 (≈ 0.594 µM) | 0.0625 (≈ 0.148 µM) | > 64 |
| Cc1ccc(CN(CC(O)(Cn2cncn2)c2ccc(F)cc2F)C(C)C)cc1 (stereo unspecified) | 0.25 (≈ 0.624 µM) | 1 (≈ 2.5 µM) | 0.25 (≈ 0.624 µM) | 0.25 (≈ 0.624 µM) | 1 (≈ 2.5 µM) | 0.0625 (≈ 0.156 µM) | 0.0625 (≈ 0.156 µM) | 64 (≈ 160 µM) |
| CCCN(Cc1ccccc1)CC(O)(Cn1cncn1)c1ccc(F)cc1F (stereo unspecified) | 0.0625 (≈ 0.162 µM) | 0.0156 (≈ 0.0404 µM) | 0.0625 (≈ 0.162 µM) | 0.0625 (≈ 0.162 µM) | 0.0625 (≈ 0.162 µM) | 0.0625 (≈ 0.162 µM) | 0.0156 (≈ 0.0404 µM) | > 64 |
| CCCN(Cc1ccccc1F)CC(O)(Cn1cncn1)c1ccc(F)cc1F (stereo unspecified) | 0.0625 (≈ 0.155 µM) | 0.0156 (≈ 0.0386 µM) | 0.25 (≈ 0.618 µM) | 0.0625 (≈ 0.155 µM) | 0.0625 (≈ 0.155 µM) | 1 (≈ 2.47 µM) | 0.0156 (≈ 0.0386 µM) | > 64 |
